# Many of the other results were omitted from the sample, so hits are more common in it than they were.
# HUVEC prolif 384: inhibitors of human endothelial cell proliferation. AID 648. HUVEC proliferation, CellTiter-Glo luminescence, 72 h; active compounds read low. 86,000 tested, 1.1% active. viability, % at 10 µM (by protocol);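 active means viability at or below 30%; inactive means viability above 30%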;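 further: 100% = median luminescence of DMSO-only cell control wells on each plate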
# HCT116 PTEN-null: suppresses growth of cells with PTEN deletion. HCT116 PTEN-null viability, CellTiter-Glo, 60 h; active compounds read low. AID 827. viability, % at 10 µM. 140,000 tested, 1.2% active;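 active means viability at or below a set limit, 4 SD under the median of all tested compounds, cut at about 3.7% in these data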;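 further: PTEN knockout HCT116 line with beta catenin targeted HCT116 as companion control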
# HCT116 bCat-KO: beta-catenin-lacking colon tumor cell growth suppression. 140,000 tested, 1.5% active. HCT116 beta-catenin knockout viability, CellTiter-Glo, 60 h; active compounds read low. viability, % at 10 µM;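 active means viability at or under a set limit, the compound median less 4 SD, cut at about 6% in these data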;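 further: 0% = Hyamine 1622 control at 20 µM and 100% = untreated cell control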
# Lung fibro prol: blocks proliferation of human lung fibroblasts; LL 47 human lung fibroblast viability, ATP luminescence; active compounds read low; viability, % at 10 µM; 85,000 tested, 1.1% active; AID 719;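 active means viability at or below 50% in the single dose screen; inactive means viability above 50%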;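 further: compound exposure lasted 72 h before the ATP readout; 100% = median luminescence of untreated cell-only wells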
#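 Times – overnight cell rest, 72 h compound treatment at 37 °C · Test system – human lung fibroblast line LL 47, low passage · Amount – 1,150 cells in each well · Controls – cell-only wells, no compound · Doses – 0.1% DMSO in all compound wells · Measured by – CellTiter-Glo luminescence · Buffer or medium – IMEM plus 15% FBS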
# H69AR growth 86K: growth inhibitors of human H69AR lung tumor cells; H69AR lung tumor viability, ATP luminescence, 72 h; active compounds read low; viability, % at 10 µM; 85,000 tested, 6% active;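 active means viability at or below 40%; inactive means viability above 40%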;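 further: multidrug resistant small cell line overexpressing MRP-1 efflux transporter; 100% = mean luminescence of untreated control wells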
# Starred values were filed as active, the others as inactive; . = no result shown.
SMILES,HUVEC prolif 384,HCT116 PTEN-null,HCT116 bCat-KO,Lung fibro prol,H69AR growth 86K
O=C(Nc1nnc(-c2cccs2)o1)c1cccc(C(F)(F)F)c1,39,8,13,69,23*
COc1cccc(C2CC3(CC(C)(C)NC(=S)N3)Oc3cc(O)ccc32)c1 (configuration not stated),.,70,77,.,.
CCn1cc(Cl)c(C(=O)N2N=C(c3ccc4ccccc4c3)CC2c2ccccc2O)n1 (configuration not stated),.,29,42,.,.
COC(=O)/C(=C\Nc1ccc(OC)cc1)NC(=O)c1ccc(Cl)cc1Cl,75,77,65,88,36*
CCCCC(=O)Nc1c(C)cc(C)cc1Cl,98,90,87,110,96
Cn1cc(C(=O)c2ccc(Cl)cc2Cl)cc1C(=O)N/N=C(\N)COc1ccc(F)cc1,86,18,23,82,25*
CCc1c(C)nc(Nc2nc(C)c3cc(OC)ccc3n2)[nH]c1=O,84,53,48,89,28*
COc1ccc(-c2nn(-c3ccccc3)cc2/C=N/NC(=O)c2ccc3c(c2)OCO3)cc1,.,67,72,.,.
CCOc1cccc(-c2nnc3sc(-c4cc(OC)c(OC)c(OC)c4)nn23)c1,28*,27,33,58,19*
Cc1cc2c3c(c1)C1(C(=O)N3C(C)(C)CC2C)C(C#N)=C(N)Oc2n[nH]c(C)c21 (configuration not stated),74,27,27,93,20*
Cc1cccc(NCc2ccccc2O)n1,86,94,101,102,103
CCCCCc1c(C)c(C#N)c2nc3ccccc3n2c1-n1ccnc1C,.,70,77,.,.
CNC(CC(=O)c1ccc([N+](=O)[O-])cc1)C(Cl)(Cl)Cl (configuration not stated),.,3.4*,2.6*,.,.
Cc1ccc(N=Nc2c(C)[nH][nH]c2=O)c(C)c1,13*,33,37,91,24*
Cc1ccc2nc(-c3ccc(NC(=O)CSc4ccccc4)cc3)[nH]c2c1,.,8,3.2*,.,.
O=C(CSc1nc2c(cnn2-c2ccccc2)c(=O)[nH]1)c1ccc(Cl)cc1,88,103,93,98,36*
CCOC(=O)C(CC)(CC)/C(C)=N/NC(=O)CC#N,82,93,91,100,91
Cc1ccc(C(=O)OC2OC(=O)C(Cl)=C2N2CCOCC2)cc1 (configuration not stated),.,103,103,.,.
Cc1ccccc1-c1cc2c(nn1)-c1ccccc1C2=O,3.2*,4,3.4*,14*,17*
CCOc1ccccc1Nc1nc(-c2sc(NC(=O)c3ccc([N+](=O)[O-])cc3)nc2C)cs1,.,1.5*,0.8*,.,.
O=C(NCc1ccco1)Nc1ccc2nsnc2c1,98,59,63,100,31*
CCCC/C(O)=C1\C(=O)CC(C)(C)CC1=Nc1ccccc1OC,107,81,82,93,33*
CCO/C=C/C(O)(CNC(=O)c1ccc(C(C)(C)C)cc1)C(F)(F)F (configuration not stated),.,83,90,.,.
S=c1[nH]ncn1-c1ccccn1,101,100,91,100,93
Cc1cc(C(=O)COC(=O)c2ccc[nH]c2=O)c(C)n1-c1ccc(F)cc1,.,84,91,.,.
SMILES,HUVEC prolif 384,HCT116 PTEN-null,HCT116 bCat-KO,Lung fibro prol,H69AR growth 86K
CCOC(=O)C1=C(N)n2c(s/c(=C\c3cccs3)c2=O)=C(C(=O)OCC)C1c1cccs1 (configuration not stated),40,17,19,60,29*
COCCCn1c2nc3ccccc3nc2c2c(=O)n(Cc3ccccc3Cl)cnc21,27*,.,.,69,3.2*
CC1(C)NC(=O)N(c2ccccc2Cl)C1(C)NO (configuration not stated),96,98,106,97,97
COc1cc(CN2CCN(c3cccc(Cl)c3)CC2)cc(OC)c1OC,59,27,32,66,26*
Cn1ccnc1SCC(=O)c1ccc(Br)cc1,88,73,81,96,29*
CN(C(=O)c1cccc(Nc2ccc(-c3ccc4c(c3)OCCO4)nn2)c1)C1CCCCC1,51,41,52,107,17*
N=c1c2c(-c3ccccc3)c(-c3ccccc3)oc2ncn1CCCN1CCOCC1,8.9*,43,41,79,46
CCOc1ccc(NC(=O)c2oc3ccccc3c2NC(=O)C2CC2)cc1,79,.,.,91,85
Cc1ccc(Cn2c(=N)n(CC(=O)c3ccc([N+](=O)[O-])cc3)c3ccccc32)cc1,.,0.9*,0.9*,.,.
C=CCN(C(=O)c1ccccc1)c1ccc(OC)cc1,82,33,42,88,24*
O=C1C2C(C(=O)N1/N=C/c1ccc(N3CCCCC3)o1)C1C=CC2C12CC2 (configuration not stated),.,102,96,.,.
O=c1ccc2ccc(Oc3ccc([N+](=O)[O-])cc3[N+](=O)[O-])cc2o1,.,11,11,.,.
